≈ marks a conversion by molar mass, not a printed value. Calls of active or inactive are those of the source.
Key:
[1] = tested on: Mycobacterium tuberculosis; assay: Antimicrobial activity against Mycobacterium tuberculosis H37Rv in GASTD medium after 10 days by spectrophotometric analysis; type: functional, organism-based; conditions: 240 h
How it was run: (§1)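 Virulent H37Rv, twofold microdilution in iron-limiting GASTD or GASTD plus 100 μM FeCl3, started at OD600 0.001 from deferrated stocks. Compounds were added in DMSO (0.5% final) up to 500 μM or the solubility limit. Cultures sat stationary for 10 days at 37 °C, read at OD600. IC50 from sigmoidal fits to triplicates; MIC90 is the lowest concentration giving ≥90% inhibition versus DMSO controls. Ratios are +Fe/GASTD.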

[2] = tested on: Mycobacterium tuberculosis; assay: Bactericidal activity against Mycobacterium tuberculosis H37Rv in GASTD medium at 2 times MIC after 30 days by colony counting; type: functional, organism-based
How it was run: (§2)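 Duplicate GASTD cultures were treated and incubated as in the growth assay (37 °C, 10 days), then serial 10-fold dilutions were plated on Middlebrook 7H11. Colonies were counted after 30 days at 37 °C and reported as CFU/mL. Bactericidal was defined as >99% killing relative to inoculum.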

Yersinia pestis [3] = assay: Antimicrobial activity against Yersinia pestis KIM6-2082.1+ in PMHD medium supplemented with 100 uM FeCl3 after 26 hrs by spectrophotometric analysis; type: functional, organism-based
[4] = tested on: Mycobacterium tuberculosis; assay: Ratio of MIC90 for Mycobacterium tuberculosis H37Rv in GASTD medium supplemented with 100 uM FeCl3 to MIC90 for Mycobacterium tuberculosis H37Rv in Fe-deficient GASTD medium; type: functional; how it was run: as §1
[5] = tested on: Mycobacterium tuberculosis; assay: Antimicrobial activity against Mycobacterium tuberculosis H37Rv in GASTD medium supplemented with 100 uM FeCl3 after 10 days by spectrophotometric analysis; type: functional, organism-based; conditions: 240 h; how it was run: as §1
[6] = tested on: Mycobacterium tuberculosis; assay: Ratio of IC50 for Mycobacterium tuberculosis H37Rv in GASTD medium supplemented with 100 uM FeCl3 to IC50 for Mycobacterium tuberculosis H37Rv in Fe-deficient GASTD medium; type: functional; how it was run: as §1
HeLa = assay: Cytotoxicity against human HeLa cells at 16 uM after 24 hrs by ATPLite assay; type: cell-based
How it was run: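 HeLa cells in 96-well format, read with an ATPLite reagent-based viability assay. Cell–compound contact lasted 4 hr or 24 hr, and viability was expressed relative to untreated controls.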

Yersinia pestis [7] = assay: Antimicrobial activity against Yersinia pestis KIM6-2082.1+ in PMHD medium after 26 hrs by spectrophotometric analysis; type: functional, organism-based
Yersinia pestis [8] = assay: Ratio of IC50 for Yersinia pestis KIM6-2082.1+ in PMHD medium supplemented with 100 uM FeCl3 to IC50 for Yersinia pestis KIM6-2082.1+ in Fe-deficient PMHD medium; type: functional
Yersinia pestis [9] = assay: Bactericidal activity against Yersinia pestis KIM6-2082.1+ in PMHD medium at 2 times MIC after 3 days by colony counting; type: functional, organism-based
Yersinia pestis [10] = assay: Ratio of MIC90 for Yersinia pestis KIM6-2082.1+ in PMHD medium supplemented with 100 uM FeCl3 to IC50 for Yersinia pestis KIM6-2082.1+ in Fe-deficient PMHD medium; type: functional
[11] = tested on: Mycobacterium tuberculosis; assay: Bactericidal activity against Mycobacterium tuberculosis H37Rv in GASTD medium at MIC after 30 days by colony counting; type: functional, organism-based; how it was run: as §2
Yersinia pestis [12] = assay: Bactericidal activity against Yersinia pestis KIM6-2082.1+ in PMHD medium at MIC after 3 days by colony counting; type: functional, organism-based

| SMILES | IC50 [1] [µM] | MIC90 [1] [µM] | Activity [2] | IC50 (Yersinia pestis [3]) [µM] | MIC90 (Yersinia pestis [3]) [µM] | Ratio [4] | IC50 [5] [µM] | MIC90 [5] [µM] | Ratio IC50 [6] | Activity (HeLa) [%] | IC50 (Yersinia pestis [7]) [µM] | MIC90 (Yersinia pestis [7]) [µM] | Ratio IC50 (Yersinia pestis [8]) | Activity (Yersinia pestis [9]) | Ratio (Yersinia pestis [10]) | Activity [11] | Activity (Yersinia pestis [12]) |
| --- | --- | --- | --- | --- | --- | --- | --- | --- | --- | --- | --- | --- | --- | --- | --- | --- | --- |
| Cc1ccccc1[C@@H]1CC(c2ccccc2O)=NN1C(N)=S | 7 | 16 (≈ 4.98 µg/mL) | Active | > 31 | > 31 | 1 | 7 | 16 (≈ 4.98 µg/mL) | 1 | 24 | > 62 | > 63 |  |  |  |  |  |
| O=S(=O)(c1ccccc1)N1N=C(c2ccccc2O)C[C@H]1c1ccccc1O | > 63 | > 63 |  | > 31 | > 31 |  | > 16 | > 31 |  |  | 8 | > 31 | >4 |  |  |  |  |
| O=C(c1ccccc1)N1N=C(c2ccccc2O)C[C@H]1c1ccc(O)cc1 | > 63 | > 63 |  | > 16 | > 16 |  | > 16 | > 63 |  |  | > 31 | > 31 |  |  |  |  |  |
| CC(=O)N1N=C(c2ccccc2O)C[C@H]1c1ccccc1O | > 31 | > 32 |  | > 31 | > 31 |  | > 16 | > 16 |  |  | > 31 | > 31 |  |  |  |  |  |
| CN[C@@H]1[C@H](O[C@H]2[C@H](O[C@H]3[C@H](O)[C@@H](O)[C@H](N=C(N)N)[C@@H](O)[C@@H]3N=C(N)N)O[C@@H](C)[C@]2(O)C=O)O[C@@H](CO)[C@H](O)[C@H]1O [STREPTOMYCIN] |  |  |  | 1 | 2 (≈ 1.16 µg/mL) |  |  |  |  |  | 1 | 1 (≈ 0.582 µg/mL) | 1 | Active | 2 |  |  |
| NC(=O)N1N=C(c2ccccc2O)C[C@H]1c1ccccc1O | 77 | 208 (≈ 61.8 µg/mL) | Active | > 250 | > 250 | 0.5 | 64 | 104 (≈ 30.9 µg/mL) | 1 |  | > 250 | > 250 |  |  |  |  |  |
| O=C(c1ccncc1)N1N=C(c2ccccc2O)C[C@H]1c1ccccc1O | 8 | 16 (≈ 5.75 µg/mL) | Active | > 16 | > 16 | 1 | 8 | 16 (≈ 5.75 µg/mL) | 1 |  | > 16 | > 16 |  |  |  |  |  |
| O=S(=O)(c1ccccc1)N1N=C(c2ccccc2O)C[C@H]1c1ccc(O)cc1 | > 63 | > 63 |  | > 31 | > 31 |  | > 31 | > 31 |  |  | > 16 | > 16 |  |  |  |  |  |
| Cc1ccc(S(=O)(=O)N2N=C(c3ccccc3O)C[C@H]2c2ccc(O)cc2)cc1 | > 63 | > 63 |  | > 16 | > 16 |  | > 31 | > 31 |  |  | > 31 | > 31 |  |  |  |  |  |
| CC(=O)N1N=C(c2ccccc2O)C[C@H]1c1ccc(O)cc1 | > 8 | > 8 |  | > 16 | > 16 |  | > 8 | > 8 |  |  | > 16 | > 16 |  |  |  |  |  |
| C/C(=N\NC(=O)NO)c1ccc(O)cc1 | > 500 | > 500 |  | > 500 | > 500 |  | > 500 | > 500 |  |  | > 500 | > 500 |  |  |  |  |  |
| NNC(=O)c1ccncc1 [ISONIAZID] | 0.07 | 0.2 (≈ 0.0274 µg/mL) | Active |  |  | 1 | 0.09 | 0.2 (≈ 0.0274 µg/mL) | 1 |  |  |  |  |  |  |  |  |
| Oc1ccc([C@@H]2CC(c3ccccc3O)=NN2)cc1 | 46 | 125 (≈ 31.8 µg/mL) |  | > 31 | > 31 | 1 | 37 | 125 (≈ 31.8 µg/mL) | 1 |  | 20 | > 31 | >2 |  |  | Active |  |
| N=C(N)N1N=C(c2ccccc2O)C[C@H]1c1ccc(O)cc1 | 31 | 125 (≈ 37 µg/mL) | Active | > 63 | > 63 | 1 | 26 | 76 (≈ 22.5 µg/mL) | 1 |  | > 125 | > 125 |  |  |  |  |  |
| N=C(NO)N/N=C/c1ccc(O)cc1 | 43 | 222 (≈ 43.1 µg/mL) | Active | > 500 | > 500 | 1 | 43 | 132 (≈ 25.6 µg/mL) | 1 |  | > 500 | > 500 |  |  |  |  |  |
| NC(=O)N1N=C(c2ccccc2O)C[C@H]1c1ccc(O)cc1 | > 63 | > 63 |  | > 31 | > 31 |  | > 32 | > 63 |  |  | > 31 | > 31 |  |  |  |  |  |
| C/C(=N\NC(=O)NO)c1ccccc1O | > 8 | > 8 |  | > 2 | > 2 |  | > 8 | > 8 |  |  | > 4 | > 4 |  |  |  |  |  |
| N/C(=N\O)N/N=C/c1ccccc1O | 11 | 222 (≈ 43.1 µg/mL) | Active | 305 | > 500 | 1 | 15 | 26 (≈ 5.05 µg/mL) | 1 |  | 70 | 250 (≈ 48.5 µg/mL) | 4 | Active | >2 |  |  |
| O=C(NO)N1N=C(c2ccccc2O)C[C@H]1c1ccc(O)cc1 | 42 | 125 (≈ 39.2 µg/mL) |  | > 31 | > 31 |  | 40 | > 31 | 1 |  | 13 | > 31 | >2 |  |  | Active |  |
| O=C(NO)N1N=C(c2ccccc2O)C[C@H]1c1ccccc1O | 54 | > 63 |  | > 31 | > 31 |  | > 32 | > 31 |  |  | 8 | > 31 | >4 |  |  |  |  |
| O=C(c1ccncc1)N1N=C(c2ccccc2O)C[C@H]1c1ccc(O)cc1 | > 8 | > 8 |  | > 8 | > 8 |  | > 4 | > 4 |  |  | > 8 | > 8 |  |  |  |  |  |
| Cc1ccc(S(=O)(=O)N2N=C(c3ccccc3O)C[C@H]2c2ccccc2O)cc1 | > 63 | > 63 |  | > 16 | > 16 |  | > 31 | > 31 |  |  | > 31 | > 31 |  |  |  |  |  |
| O=C(c1ccccc1)N1N=C(c2ccccc2O)C[C@H]1c1ccccc1O | 84 | > 500 |  | > 63 | > 63 |  | 98 | > 500 | 1 |  | > 31 | > 31 |  |  |  |  |  |
| O=C(NO)N/N=C/c1ccc(O)cc1 | 97 | 146 (≈ 28.5 µg/mL) | Active | > 250 | > 250 | 1 | 40 | 97 (≈ 18.9 µg/mL) | 0.4 |  | > 250 | > 250 |  |  |  |  |  |
| O=C(NO)N/N=C/c1ccccc1O | > 16 | > 16 |  | > 4 | > 4 |  | > 16 | > 16 |  |  | > 16 | > 16 |  |  |  |  |  |
| NC(=S)N1N=C(c2ccccc2O)C[C@H]1c1ccccc1O | 53 | 125 (≈ 39.2 µg/mL) | Active | > 63 | > 63 | 1 | 50 | 125 (≈ 39.2 µg/mL) | 1 |  | 181 | > 250 |  |  |  |  |  |
| Oc1ccccc1C1=NN[C@H](c2ccccc2O)C1 | 25 | 66 (≈ 16.8 µg/mL) | Active | > 8 | > 8 | 1 | 18 | 59 (≈ 15 µg/mL) | 1 |  | 9 | 31 (≈ 7.88 µg/mL) |  |  |  |  | Active |
